One data set has as its target T1, Vasopressin V1b receptor (Homo sapiens, UniProt P47901).
T1 sequence (P47901 whole entry): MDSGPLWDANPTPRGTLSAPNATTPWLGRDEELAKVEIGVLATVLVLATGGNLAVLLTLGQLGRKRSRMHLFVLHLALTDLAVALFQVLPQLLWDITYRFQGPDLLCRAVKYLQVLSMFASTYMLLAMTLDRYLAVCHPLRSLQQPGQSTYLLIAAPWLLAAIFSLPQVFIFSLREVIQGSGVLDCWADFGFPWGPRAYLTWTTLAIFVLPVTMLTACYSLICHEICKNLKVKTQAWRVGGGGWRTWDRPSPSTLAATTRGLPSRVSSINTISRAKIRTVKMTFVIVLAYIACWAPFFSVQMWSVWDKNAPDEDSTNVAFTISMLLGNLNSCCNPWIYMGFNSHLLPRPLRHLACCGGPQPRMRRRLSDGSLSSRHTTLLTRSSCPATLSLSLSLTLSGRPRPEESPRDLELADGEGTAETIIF
The data set is described as follows: Displacement of [3H]AVP from human vasopressin V1b receptor expressed in CHO cell membranes after 60 mins by TopCount microplate scintillation counting method. (Displacement assays read how much labelled ligand stays bound in the presence of the test substance.)

For data set [1], the species on record is Homo sapiens. The data set can be described thus: Selectivity index, ratio of Ki for human vasopressin V1a receptor to Ki for human vasopressin V1b receptor. The gist of the method:
(§1)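 Selectivity was calculated from human receptor Ki values as Ki hOT/Ki hV1b or Ki hV1a/Ki hV1b. Each Ki is the mean of at least two experiments (MSR 2.8).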

For data set [2], the species on record is Homo sapiens. The data set is described as follows: Selectivity index, ratio of Ki for human oxytocin receptor to Ki for human vasopressin V1b receptor. The gist of the method:
as §1

A short description of data set [3]: Intrinsic clearance in human liver microsomes. Format: ADME, microsome. To be noted: read-out: CLH. Put shortly:
(§2)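 Intrinsic clearance was measured in human and rat liver microsomes, in µL/min/mg. Values are means of at least two experiments.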
On the technique in general: Liver microsomes are a subcellular fraction often used to study metabolism.

A short description of data set [4]: Intrinsic clearance in rat liver microsomes. Format: ADME, microsome. Conditions: read-out: CLH. The gist of the method: as §2
The nature of data set [5]: Elimination half life in rat at 2 mg/kg, iv. The data set is classed as ADME, organism-based. To be noted: in vivo, read-out: beta t1/2 (converted). The gist of the method:
(§3)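 Rat PK after a 2 mg/kg intravenous dose. Plasma clearance (L/h/kg), terminal half-life (h) and steady-state volume of distribution (L/kg) were derived.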

Data set [6] can be described thus: Volume of distribution at steady state in rat at 2 mg/kg, iv. Format: ADME, organism-based. To be noted: in vivo, read-out: Vdss. The gist of the method:
as §3

A short description of data set [7]: Clearance in rat plasma at 2 mg/kg, iv. The data set is classed as ADME, organism-based. The gist of the method:
as §3

Data set [8] can be described thus: Oral bioavailability in rat at 10 mg/kg. The data set is classed as ADME, organism-based. To be noted: in vivo. Put shortly: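 Rat oral dosing, at 10 or 5 mg/kg depending on compound. Oral bioavailability (%) was calculated.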
The nature of data set [9]: Ratio of AUC in rat brain to plasma at 10 mg/kg, ip measured after 8 hrs. Format: ADME, organism-based. Conditions: read-out: Ratio AUC. The gist of the method:
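Rats were dosed 10 mg/kg intraperitoneally. Brain and plasma AUC were taken over an 8 h period, and the brain:plasma ratio was calculated from them.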

For data set [10], the system named is Rattus norvegicus. The data set is described as follows: Antidepressant like activity in Sprague-Dawley rat assessed as floating time at 3 mg/kg, ip administered at 24, 4 and 0.5 hrs prior to test by forced swimming test. Format: functional. The gist of the method:
(§4)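 Rat forced swim test. Drug given intraperitoneally at 3 mg/kg, dosed 24, 4 and 0.5 h before testing. Floating, swimming and climbing times were scored. Nomifensine served as positive control. Data reported as mean ± SEM.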

Data set [11] relates to Rattus norvegicus. The data set is described as follows: Antidepressant like activity in Sprague-Dawley rat assessed as swimming time at 3 mg/kg, ip administered at 24, 4 and 0.5 hrs prior to test by forced swimming test. Format: functional. Put shortly: as §4
For data set [12], the system named is Rattus norvegicus. The data set is described as follows: Antidepressant like activity in Sprague-Dawley rat assessed as climbing time at 3 mg/kg, ip administered at 24, 4 and 0.5 hrs prior to test by forced swimming test. Format: functional. Put shortly:
as §4

The Ki is the dissociation constant of the complex between target and ligand, obtained from inhibition or displacement. Broadly, the clearance is the volume of plasma or blood freed of the substance per unit of time. The low end stands for a low capacity for elimination, the high end for a high capacity for elimination. As a reminder, the bioavailability is the share of a dose that reaches the circulation, judged against a reference dose that is usually intravenous. For `CCOc1ccc(OC)cc1C1(N2CCN(c3ccncc3)CC2)C(=O)N(S(=O)(=O)c2cccc3cccnc23)c2ccc(C#N)cc21` (stereo not drawn), the Ki at Vasopressin V1b receptor was 5 nM. The Ratio Ki was determined as 79 in the data set listed under Homo sapiens [1] and 34 in the data set filed under Homo sapiens [2]. For the same compound, the microsomal CLint was 170 µL/min/mg in data set [3] and 210 µL/min/mg in data set [4]. Moreover, the half-life in [5] is 144 min. Also, the Vd in [6] was 10 L/kg. Besides, the clearance in [7] was 46.7 mL/min/kg. This compound also yielded a bioavailability in [8] of 18%. The Kp at 8 h in data set [9] turned out to be 1.4. Besides, the Time with Rattus norvegicus [10] turned out to be 159.15 s; with Rattus norvegicus [11], 12.46 s; with Rattus norvegicus [12] it was 125.69 s.

Source of the values: ChEMBL document CHEMBL4265879, “Novel, potent, selective and brain penetrant vasopressin 1b receptor antagonists” (Bioorg Med Chem Lett, 2018).
